From PubChem
Tn7 DDE FP: inhibitors of Tn7 peptide binding to fibrin DD(E), primary screen, biochemical, fluorescence polarization, human fibrin, Tn7 probe; 370,000 tested, 0.13% active; Fibrinogen beta chain (Homo sapiens), P02675; inhibition, % at 8.3 µM; FP displacement of FITC-Tn7 peptide from fibrin DD(E); 0% = median of compound wells per plate;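 active = inhibition above the mean of compounds falling within the control limits plus 3 SD of them, cut at about 14% in these data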;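 note: 0% = plate median of compound wells and 100% = 10 µM Aha-Tn7 peptide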
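assay system = human clot-derived fibrin DD(E) complex | quantity = Fibrin-DD(E) at 2 µM final | timing = 10 min preincubation, 3 h with tracer, room temperature | signal = fluorescence polarization | measure = percent inhibition | benchmarks = high control wells with 10 µM unlabelled Aha-Tn7 peptide (full inhibition) | replicates = singlicate testing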
HTRA1 inhibitor: HTRA1 serine protease inhibitors, primary screen, biochemical, fluorescence polarization, HTS. Q92743. recombinant HTRA1, FP-rhodamine activity-based probe. inhibition, % at 5.96 µM. 340,000 tested, 0.5% active; in the data active = inhibition above about 36%;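 note: 0% = enzyme with DMSO and 100% = wells lacking enzyme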
TCR CD3 inh: inhibitors of human TCR-CD3 interaction, primary screen, biochemical, fluorescence, TAMRA-labeled TCR probe; 360,000 tested, 0.37% active; inhibition, % at 9.4 µM; AID 651800, 2012;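 note: recombinant mutant TCR 2C K166C tagged with TAMRA read by polarization; 0% = receptor in buffer alone and 100% = receptor with positive control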
Tn6 DDE FP: inhibitors of Tn6 peptide binding to fibrin DD(E), primary screen, biochemical, fluorescence polarization, human fibrin, Tn6 probe | inhibition, % at 8.3 µM | Fibrinogen beta chain (Homo sapiens), P02675 | 370,000 tested, 0.21% active | Fibrin DD(E) TRITC-Tn6 fluorescence polarization displacement;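 active = inhibition above a per-campaign cutoff: mean of compounds within control limits plus 3 SD, cut at about 15% in these data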;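 note: 0% = median of all compound wells on the plate and 100% = blocking peptide control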
SIAE inh: human SIAE inhibitors, primary screen, biochemical, fluorescence polarization, FP-Rh probe, 1536-well HTS; Sialate O-acetylesterase (Homo sapiens), Q9HAT2; SIAE FP-Rh probe binding; inhibition, % at 9.66 µM; 370,000 tested, 0.69% active;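 active = inhibition above a cutoff: mean of compounds within the control limits plus 3 SD of those, cut at about 17% in these data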;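 note: 0% = plate median of compound wells and 100% = probe without SIAE protein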
Target sequence (Q9HAT2 whole entry, looked up): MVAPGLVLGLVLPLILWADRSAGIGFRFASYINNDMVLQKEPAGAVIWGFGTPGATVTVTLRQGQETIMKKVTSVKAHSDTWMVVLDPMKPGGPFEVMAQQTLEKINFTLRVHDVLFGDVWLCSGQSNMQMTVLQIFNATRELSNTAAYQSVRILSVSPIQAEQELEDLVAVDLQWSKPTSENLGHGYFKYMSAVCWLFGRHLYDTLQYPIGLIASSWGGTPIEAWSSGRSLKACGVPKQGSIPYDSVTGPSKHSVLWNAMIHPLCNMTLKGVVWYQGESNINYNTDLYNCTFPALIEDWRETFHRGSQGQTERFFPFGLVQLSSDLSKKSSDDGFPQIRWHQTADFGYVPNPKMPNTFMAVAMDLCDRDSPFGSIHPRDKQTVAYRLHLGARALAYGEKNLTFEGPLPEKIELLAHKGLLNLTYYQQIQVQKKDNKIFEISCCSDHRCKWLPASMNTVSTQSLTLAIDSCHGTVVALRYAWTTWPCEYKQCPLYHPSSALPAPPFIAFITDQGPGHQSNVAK
ABHD4 inh: ABHD4 inhibitors, primary screen, biochemical, fluorescence polarization, mouse; (Lyso)-N-acylphosphatidylethanolamine lipase (Mus musculus), Q8VD66; purified mABHD4, FP-Rh probe fluorescence polarization; inhibition, % at 8.92 µM; 370,000 tested, 0.54% active; AID 720543, 2013;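 active = inhibition exceeding the mean over every tested compound plus 3 SD, cut at about 30% in these data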;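 note: 0% = plate median of compound wells and 100% = S159A mutant with DMSO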
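Test system: mouse ABHD4 enzyme, wild type. Reagent: FP-Rh fluorescent activity-based probe, added after compound pre-incubation. Timing: pre-incubation 45 min, probe exposure 60 min, at 25 °C. Technique: FP readout, ex 525 nm / em 598 nm. Benchmarks: high control S159A mutant with DMSO, low control median of compound wells.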
BSA TAMRA ctr: compounds interfering with TAMRA-BSA probe, counter-screen for TCR-CD3 interaction inhibitor project, biochemical, fluorescence, TAMRA-labeled BSA | shares compounds with TCR CD3 inh | TAMRA-labeled BSA probe fluorescence counterscreen | inhibition, % at 9.4 µM | 1,200 tested, 10% active; in the data active = inhibition above about 23%;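 note: 0% = buffer low control and 100% = reference high control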
TCR-CD3 conf: TCR-CD3 interaction inhibitors, retest, confirmation, biochemical, fluorescence, TAMRA-labeled TCR probe | TAMRA-labeled TCR probe fluorescence binding assay | inhibition, % at 9.4 µM | 1,200 tested, 48% active | shares compounds with TCR CD3 inh
* = called active by the depositor; . = no result shown. Hits are enriched below; roughly 1.8% of the tested compounds scored in any of these assays. Cut-off read from the data, not from the text of the source, unless noted: active = inhibition above about 19%; inactive = the rest.

SMILES	Tn7 DDE FP	HTRA1 inhibitor	TCR CD3 inh	Tn6 DDE FP	SIAE inh	ABHD4 inh	BSA TAMRA ctr	TCR-CD3 conf
CC(=NNC(=O)c1cc(C)nc2ccccc12)c1ccc(N2CCOCC2)cc1	3	1	0	4	3	4	.	.
Cc1cc(C(=O)N/N=C/c2cccc([N+](=O)[O-])c2O)n[nH]1	0	1	29*	-3	5	15	-8	9
O=C(N/N=C/c1cc2c(cc1[N+](=O)[O-])OCO2)c1ccc2c(c1)OCO2	0	0	-9	-12	-4	10	.	.
C[C@H]1CCC/C=C/C(=O)c2c(cc(O)c(Cl)c2O)CC(=O)O1	-3	.	.	-1	-1	12	.	.
CC(C)[C@H](NC(=O)c1ccco1)C(=O)OCC(=O)c1ccc2c(c1)NC(=O)CO2	-3	-6	118*	-6	1	0	2	3
O=C(CCc1nc2ccccc2c(=O)[nH]1)Nc1nc(-c2cccs2)cs1	6	-10	-4	2	-9	-25	.	.
CC(C)NC(=O)NNC(=O)c1nn(-c2ccc(F)cc2)ccc1=O	3	8	20*	-5	-2	0	0	15
O=C(Cn1nnc(-c2ccccc2)n1)N/N=C/c1cccc([N+](=O)[O-])c1O	-2	.	38*	5	-1	6	-3	50*
O=C(NNC(=S)NC(=O)c1cccs1)c1ccc(O)cc1	11	7	26*	-6	-2	2	-7	23*
O=C(Nc1cccc(S(=O)(=O)NC2=NCCC2)c1)c1cc(-c2ccco2)nc2ccccc12	4	14	23*	-4	6	11	-2	32*
COc1ccc(OCc2cc(C(=O)N[C@H]3CCCCNC3=O)no2)c(Cl)c1	-2	1	21*	10	2	-1	1	0
C[N+](C)(CCOc1ccccc1)Cc1ccccc1 (tested in a mixture with another compound)	-4	7	11	11	14	4	.	.
CCC1=NN(C(=O)c2cccc([N+](=O)[O-])c2)C(O)(c2ccc(C)cc2)C1 (stereo not drawn)	1	24	30*	-2	3	-3	-8	28*
CCCCn1c(CNC(=O)CCC)nc2ccccc21	-6	5	5	6	2	5	.	.
CCCCNC(=O)NS(=O)(=O)c1ccc(NC(=O)CSc2nnc(-c3cccs3)n2-c2ccc(OC)cc2)cc1	-4	.	.	-1	-10	-7	.	.
Cc1nnc(NC(=O)c2cc(-c3ccco3)nc3ccccc23)s1	2	3	19*	-5	-2	11	3	20*
CN(C)c1ccc(C(=O)N/N=C/c2cc(Br)cc(Br)c2O)cc1	-2	.	33*	-3	-3	20	0	43*
COC(=O)[C@H]1C[C@@]2(Oc3ccc(Br)cc3)c3ccccc3N(C(=O)OC(C)(C)C)[C@H]2N1C(=O)OC(C)(C)C	-5	.	.	5	3	-11	.	.
Cc1[nH]c(C)c2c(=O)n(-c3ccccc3)ncc12	1	-3	31*	0	-94	-83	11	9
O=C(NNC(=S)Nc1ccccc1)NNC(=S)Nc1ccccc1	4	15	30*	0	10	12	-2	17
